Here are results for 37 compounds from ChEMBL document CHEMBL5113430, “Evaluation of chromane derivatives: Promising privileged scaffolds for lead discovery within Alzheimer's disease” (Bioorg Med Chem, 2022).

In data set [1] the target is T1, Acetylcholinesterase (Electrophorus electricus, UniProt O42275). Kind of data set: Inhibition of electric eel AChE using […] as a substrate and measured upto 180 sec by DTNB based Ellman's method. (DTNB colorimetry detects thiols as they appear.)
In data set [2] the target is T2, Amine oxidase [flavin-containing] A (Homo sapiens, UniProt P21397).
T2 sequence (P21397 whole entry): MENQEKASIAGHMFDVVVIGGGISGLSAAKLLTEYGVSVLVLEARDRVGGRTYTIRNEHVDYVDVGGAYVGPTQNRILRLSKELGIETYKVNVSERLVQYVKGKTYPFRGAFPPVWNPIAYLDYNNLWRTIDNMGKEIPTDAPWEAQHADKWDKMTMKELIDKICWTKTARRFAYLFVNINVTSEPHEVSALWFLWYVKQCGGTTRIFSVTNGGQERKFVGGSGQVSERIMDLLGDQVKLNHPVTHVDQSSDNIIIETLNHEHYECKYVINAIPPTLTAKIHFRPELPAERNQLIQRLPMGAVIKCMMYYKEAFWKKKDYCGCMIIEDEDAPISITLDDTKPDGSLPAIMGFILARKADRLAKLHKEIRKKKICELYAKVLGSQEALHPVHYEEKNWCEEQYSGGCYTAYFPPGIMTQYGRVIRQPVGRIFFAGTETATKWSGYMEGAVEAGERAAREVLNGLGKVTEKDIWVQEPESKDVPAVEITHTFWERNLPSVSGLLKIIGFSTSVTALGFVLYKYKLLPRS
Put plainly: Inhibition of recombinant MAO-A (unknown origin) expressed in baculovirus infected BTI cells assessed as reduction in 4-hydroxyquinoline level using kynuramine as a substrate at 1 uM incubated for 20 mins by discontinuous fluorimetric assay relative to control. The procedure, abridged: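 Discontinuous fluorimetric assay with recombinant membrane-bound MAO-A and kynuramine at two-fold KM (KM = 30 μM). Test compound at 1 μM, from a 1 mM DMSO stock. Incubated 20 min at 37 °C, stopped with 2 N NaOH. 4-hydroxyquinoline read at ex 320 nm / em 405 nm. Percent inhibition against no-inhibitor control, mean ± SD of two independent experiments in duplicate.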

In data set [3] the target is T1, Acetylcholinesterase. Put plainly: Inhibition of electric eel AChE using […] as a substrate and measured for 125 sec by DTNB based Ellman's method.
Data set [4] addresses T3, Cholinesterase (Equus caballus, UniProt P81908). Kind of data set: Inhibition of Equine serum BuChE using S-butyrylthiocholine iodide as a substrate and measured for 125 sec by DTNB based Ellman's method.
Data set [5] concerns the target T4, Amine oxidase [flavin-containing] B (Homo sapiens, UniProt P27338).
T4 sequence (P27338 whole entry): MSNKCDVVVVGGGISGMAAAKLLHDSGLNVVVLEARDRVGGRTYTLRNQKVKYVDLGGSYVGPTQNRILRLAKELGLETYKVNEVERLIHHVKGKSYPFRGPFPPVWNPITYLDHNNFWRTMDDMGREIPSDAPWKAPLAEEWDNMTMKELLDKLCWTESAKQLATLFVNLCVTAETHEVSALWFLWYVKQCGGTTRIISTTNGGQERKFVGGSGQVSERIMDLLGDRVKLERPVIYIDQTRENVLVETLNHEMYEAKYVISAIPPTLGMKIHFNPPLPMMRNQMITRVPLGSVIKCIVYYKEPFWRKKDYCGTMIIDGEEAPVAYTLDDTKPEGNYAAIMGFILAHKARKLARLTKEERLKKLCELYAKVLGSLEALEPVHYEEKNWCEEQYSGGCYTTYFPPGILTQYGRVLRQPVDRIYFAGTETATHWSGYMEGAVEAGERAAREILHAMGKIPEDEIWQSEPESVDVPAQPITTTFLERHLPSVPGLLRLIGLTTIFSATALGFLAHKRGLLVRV
Put plainly: Inhibition of recombinant MAO-B (unknown origin) expressed in baculovirus infected BTI cells assessed as reduction in 4-hydroxyquinoline level using kynuramine as a substrate at 1 uM incubated for 20 mins by discontinuous fluorimetric assay relative to control. To be noted: read-out: INH.

Data set [6] deals with Cholinesterase (Equus caballus) (UniProt P81908). Put plainly: Inhibition of equine serum BuChE at 0.8 mM by STD-NMR spectroscopy. The procedure, abridged:
(§1)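 STD-NMR with 5 μM equine BuChE in D2O; ligand stocks of 8.8 and 4.8 mM. Saturation times for buildup curves 0.25–5 s, total experiment time held at 6.5 s. Water suppression at 4.7 ppm, sweep width 20.03 ppm. Blanks checked for direct ligand saturation.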

In data set [7] the target is T3, Cholinesterase. Put plainly: Inhibition of Equine serum BuChE assessed as inhibitory constants for binding the enzyme-substrate complex using S-butyrylthiocholine iodide as a substrate by Cornish-Bowden plot analysis. The procedure, abridged:
(§2)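 Equine BuChE, Ellman method: 50 μM phosphate buffer pH 8.0, 0.975 mM DTNB, 1.25% DMSO, 25 °C, read at 405 nm over 125 s. Runs used 5 butyrylthiocholine levels (1/4 to 4 × KM) and 3–4 inhibitor levels giving roughly 30–80% inhibition. KM and Vmax came from nonlinear regression. Mode of inhibition and constants came from Cornish-Bowden plots.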

The target in data set [8] is T3, Cholinesterase. Put plainly: Inhibition of Equine serum BuChE assessed as inhibitory constants for binding the free enzyme using S-butyrylthiocholine iodide as a substrate by Cornish-Bowden plot analysis. The procedure, abridged: as §2
For data set [9], the target named is T4, Amine oxidase [flavin-containing] B. Kind of data set: Inhibition of human MAO-B assessed as shielding effect on inhibitor […] at 0.016 mM incubated for 20 min by STD-NMR spectroscopy. The following applies: 16 µM. The procedure, abridged:
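MAO-B incubated with the N-propargyl inhibitor and followed by 1H NMR, with spectra recorded every 5 min. The spectrum of inhibitor alone was compared with the inhibitor–enzyme mixture at 20 min, watching shifts of inhibitor protons, especially the propargyl proton. Ligand-only controls and blanks checked for direct saturation. Water suppression at 4.7 ppm.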

Data set [10] deals with Cholinesterase (Equus caballus) (UniProt P81908). Put plainly: Inhibition of equine serum BuChE at 1.47 mM by STD-NMR spectroscopy. The procedure, abridged:
as §1

Active and inactive are the calls of the source. No cut-off for these calls is given here.

T3 sequence (P81908 whole entry): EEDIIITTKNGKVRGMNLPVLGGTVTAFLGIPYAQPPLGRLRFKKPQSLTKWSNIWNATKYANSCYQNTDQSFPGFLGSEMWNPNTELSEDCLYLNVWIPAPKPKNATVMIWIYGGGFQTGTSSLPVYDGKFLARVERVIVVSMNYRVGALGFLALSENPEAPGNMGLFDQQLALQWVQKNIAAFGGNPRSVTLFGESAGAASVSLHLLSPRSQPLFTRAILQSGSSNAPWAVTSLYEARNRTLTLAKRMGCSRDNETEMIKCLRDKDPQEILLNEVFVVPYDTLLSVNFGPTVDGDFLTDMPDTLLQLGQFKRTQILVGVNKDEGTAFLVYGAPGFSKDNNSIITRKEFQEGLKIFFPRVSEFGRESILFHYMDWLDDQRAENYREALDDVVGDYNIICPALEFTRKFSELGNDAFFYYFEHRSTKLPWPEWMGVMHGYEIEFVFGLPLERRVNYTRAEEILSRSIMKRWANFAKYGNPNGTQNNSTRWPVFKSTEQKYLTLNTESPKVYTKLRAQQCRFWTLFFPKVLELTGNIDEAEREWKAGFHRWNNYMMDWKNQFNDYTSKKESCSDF
T1 sequence (O42275 whole entry): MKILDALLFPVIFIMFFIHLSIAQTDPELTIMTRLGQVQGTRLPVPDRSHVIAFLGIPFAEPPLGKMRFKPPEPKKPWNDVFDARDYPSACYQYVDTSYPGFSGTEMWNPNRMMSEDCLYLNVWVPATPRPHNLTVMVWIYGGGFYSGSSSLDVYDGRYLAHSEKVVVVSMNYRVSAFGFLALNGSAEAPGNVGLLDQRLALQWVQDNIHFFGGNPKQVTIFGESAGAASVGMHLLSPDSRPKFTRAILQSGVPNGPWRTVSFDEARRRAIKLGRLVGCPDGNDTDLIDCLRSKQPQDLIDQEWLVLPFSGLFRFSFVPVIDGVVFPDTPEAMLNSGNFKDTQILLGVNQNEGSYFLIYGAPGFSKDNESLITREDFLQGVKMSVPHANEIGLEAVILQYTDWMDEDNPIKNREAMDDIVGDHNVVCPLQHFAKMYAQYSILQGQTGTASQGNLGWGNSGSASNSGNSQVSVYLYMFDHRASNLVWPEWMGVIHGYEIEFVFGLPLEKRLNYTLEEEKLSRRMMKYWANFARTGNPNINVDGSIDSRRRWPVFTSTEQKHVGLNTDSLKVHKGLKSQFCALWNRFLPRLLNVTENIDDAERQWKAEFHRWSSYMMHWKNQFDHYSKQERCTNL
Sequence of Cholinesterase (Equus caballus) (P81908 whole entry): as the sequence (P81908 whole entry) above

By IC50 is commonly meant the concentration that inhibits the measured activity by half. A lower IC50 goes with higher potency. `O=C1CC(OCCCCCSC(=S)N2CCCCC2)Oc2ccccc21` (configuration not stated): at Acetylcholinesterase [1], it took 0.1 µM to reach half-maximal inhibition (IC50).

As to `C[C@H](NCc1ccc(OCc2cccc(F)c2)cc1)C(N)=O` [SAFINAMIDE], the inhibition at 1 µM in [2] is 1.8%.

For the compound `CC1(C)COc2ccc3ccccc3c2C1O` (configuration not stated), the half-inhibitory concentration (IC50) against Acetylcholinesterase [3] is over 100 µM; against Cholinesterase [4], 33 µM.

Turning to `CC1(C)COc2ncccc2C1=O`, the IC50 against Acetylcholinesterase [3] and against Cholinesterase [4] was over 100 µM each time.

As to `CC1(C)COc2ccc(F)cc2C1O` (configuration not stated), the IC50 against Acetylcholinesterase [3] and against Cholinesterase [4] was over 100 µM throughout. Further, the inhibition at 1 µM is 8.3% in data set [5] and 16.5% in data set [2].

For orientation: Ki means a measure of affinity in units of concentration, obtained from inhibition or displacement. Regarding `COc1cccc2c1OCC(C)(C)C2N` (configuration not stated), the inhibition entry in data set [6] is “Active”. In addition, the inhibition at 1 µM in data set [5] was 4.3%; in [2], -0.7%. The inhibition constant (Ki) on Cholinesterase [7] was determined as 19.1 µM; on Cholinesterase [8] it was 9 µM. Further, the IC50 at Cholinesterase [4] came to 7.6 µM.

As for `CC1(C)COc2ccc(C#N)cc2C1O` (configuration not stated), the IC50 was over 100 µM at Acetylcholinesterase [3] and 18 µM against Cholinesterase [4].

In the case of `CC1(C)COc2c(OC(F)(F)F)cccc2C1=O`, the IC50 on Acetylcholinesterase [3] is over 100 µM; on Cholinesterase [4] it was 4.3 µM.

In the case of `COc1cccc2c1C(O)C(C)(C)CO2` (configuration not stated), the half-inhibitory concentration (IC50) on Acetylcholinesterase [3] and against Cholinesterase [4] was over 100 µM in each case. Also, the inhibition at 1 µM in data set [5] is 5.3%; in [2] it was 11.5%.

Turning to `C#CCNC1c2cccc(OC)c2OCC1(C)C` (configuration not stated), the inhibition at 1 µM turned out to be 13.8% in [5] and 4.6% in data set [2].

In the case of `CCOc1cc(C#N)cc2c1OCC(C)(C)C2O` (configuration not stated), the IC50 was over 100 µM at Acetylcholinesterase [3] and 7.3 µM on Cholinesterase [4].

Turning to `C#CCNC1c2cc(C)ccc2OCC1(C)C` (configuration not stated), the values for the inhibition at 1 µM in data set [5] and in data set [2] were -6.8% and -9.4%, respectively.

In the case of `CC1(C)COc2c(ccc3cccnc23)C1O` (configuration not stated), the IC50 at Acetylcholinesterase [3] is over 100 µM; against Cholinesterase [4] it was 5 µM. Besides, the results for the Ki on Cholinesterase [7] and at Cholinesterase [8] were 13.7 µM and 7.2 µM, respectively.

In the case of `CC1(C)COc2cc(F)c(F)cc2C1O` (configuration not stated), the IC50 is over 100 µM at Acetylcholinesterase [3] and 28 µM at Cholinesterase [4].

In the case of `COc1cccc2c1OCC(C)(C)C2=O`, the IC50 against Acetylcholinesterase [3] and on Cholinesterase [4] was over 100 µM in each case.

On to `C#CCN(C)CCCOc1ccc(Cl)cc1Cl` [CLORGILINE], for which the inhibition at 1 µM in [2] came to 99.8%.

On to `CC1(C)COc2cc3ccccc3cc2C1O` (configuration not stated), for which the IC50 is over 100 µM on Acetylcholinesterase [3] and 50 µM on Cholinesterase [4].

Take `CC1(C)COc2ccc3ccccc3c2C1N` (configuration not stated): the inhibition at 1 µM in [5] is 2.7%; in data set [2], 12.5%. Also, the IC50 against Cholinesterase [4] stood at 52 µM.

For the compound `COc1cccc2c1C(=O)C(C)(C)CO2`, the half-maximal inhibitory concentration (IC50) against Acetylcholinesterase [3] was over 100 µM; against Cholinesterase [4] it was 12 µM. The inhibition at 1 µM in [5] is 5.9%; in data set [2], 12.1%.

As for `CCOc1cc(C#N)cc2c1OCC(C)(C)C2=O`, the IC50 at Acetylcholinesterase [3] and against Cholinesterase [4] was over 100 µM each time. The values for the inhibition at 1 µM in [5] and in data set [2] were 4.7% and 20.5%, respectively.

Consider `CC1(C)COc2ccccc2C1=O`, for which the half-inhibitory concentration (IC50) on Acetylcholinesterase [3] was over 100 µM; against Cholinesterase [4] it was 43 µM. Further, the inhibition at 1 µM turned out to be 9.2% in [5] and 9.7% in [2].

`CC1(C)COc2ccc(F)cc2C1=O`: the figures for the IC50 on Acetylcholinesterase [3] and against Cholinesterase [4] were over 100 µM and 33 µM, respectively.

Regarding `C#CCN(Cc1ccccc1)C1c2cccc(OC)c2OCC1(C)C` (configuration not stated), the inhibition at 1 µM in data set [5] was determined as 14.7%; in data set [2], 4.3%.

Take `CC1(C)COc2ccccc2C1N` (configuration not stated): the inhibition at 1 µM was 3.7% in data set [5] and -3.8% in data set [2]. The same compound returned a concentration for half-maximal inhibition (IC50) against Cholinesterase [4] of 38 µM.

`CC1(C)COc2ccccc2C1O` (configuration not stated): the figures for the half-maximal inhibitory concentration (IC50) at Acetylcholinesterase [3] and at Cholinesterase [4] were over 100 µM and 40 µM, respectively. Moreover, the inhibition at 1 µM in data set [5] came to 8%; in data set [2], 24.3%.

As to `CC1(C)COc2cc(F)c(F)cc2C1=O`, the half-maximal inhibitory concentration (IC50) against Acetylcholinesterase [3] and against Cholinesterase [4] was over 100 µM each time.

As to `Cc1ccc2c(c1)C(O)C(C)(C)CO2` (configuration not stated), the half-inhibitory concentration (IC50) on Acetylcholinesterase [3] and against Cholinesterase [4] was over 100 µM in each case.

For `C#CCN(Cc1ccccc1)C1c2ccccc2OCC1(C)C` (configuration not stated), the inhibition at 1 µM in data set [5] was 2.9%; in [2], -10.6%.

With `NC1CCOc2ccccc21` (configuration not stated), the inhibition at 1 µM in data set [5] was 4.8%; in data set [2] it was -0.7%.

`CC1(C)COc2cc(F)ccc2C1=O`: the IC50 against Acetylcholinesterase [3] and at Cholinesterase [4] was over 100 µM in each case.

Consider `Cc1ccc2c(c1)C(N)C(C)(C)CO2` (configuration not stated), for which it took 67 µM to reach half-maximal inhibition against Cholinesterase [4] (IC50).

Take `CC1(C)COc2c(ccc3cccnc23)C1=O`: the half-inhibitory concentration (IC50) was over 100 µM against Acetylcholinesterase [3] and 6.4 µM at Cholinesterase [4]. Besides, the inhibition at 1 µM in data set [5] stood at 4.8%; in [2] it was 14.8%.

Regarding `CC1(C)COc2cc3ccccc3cc2C1N` (configuration not stated), the results for the inhibition at 1 µM in [5] and in data set [2] were 7.5% and 13.3%, respectively. For the same compound, the inhibitory constant (Ki) on Cholinesterase [7] is 11 µM; on Cholinesterase [8] it was 18 µM. On Cholinesterase [4], this compound had a 50% inhibitory concentration (IC50) of 8.9 µM.

As to `C#CCNC1c2ccccc2OCC1(C)C` (configuration not stated), in [5], the inhibition at 1 µM worked out at 11.6%. The “inhibition (INH)” value in data set [9] is “Active”.

`CC1(C)COc2ccc3ccccc3c2C1=O`: the half-maximal inhibitory concentration (IC50) against Acetylcholinesterase [3] is over 100 µM; on Cholinesterase [4], 2.9 µM. Also, in data set [10], the inhibition entry is “Active”. Further, the inhibition at 1 µM was found to be 5.1% in data set [5] and 23.2% in data set [2]. Besides, the inhibitory constant (Ki) on Cholinesterase [7] stood at 6.7 µM; at Cholinesterase [8], 2 µM.

Take `CC1(C)COc2cc(F)ccc2C1O` (configuration not stated): the half-maximal inhibitory concentration (IC50) at Acetylcholinesterase [3] is over 100 µM; at Cholinesterase [4], 18 µM.

As to `CC1(C)COc2cc3ccccc3cc2C1=O`, the values for the 50% inhibitory concentration (IC50) at Acetylcholinesterase [3] and on Cholinesterase [4] were over 100 µM and 3.1 µM, respectively. Besides, the inhibition at 1 µM in data set [5] is 27.7%; in data set [2], 16.4%.
